Source: ChEMBL document CHEMBL1781938, “New 3-, 8-disubstituted pyrazolo[5,1-c][1,2,4]benzotriazines useful for studying the interaction with the HBp-3 area (hydrogen bond point area) in the benzodiazepine site on the γ-aminobutyric acid type A (GABAA) receptor” (Bioorg Med Chem, 2011)

Columns and labels:
[1] = species: Bos taurus; test: Displacement of [3H]Ro151788 from bovine GABA-A receptor at 10 uM
Method in brief: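 Bovine cerebral cortex membranes diluted in 50 mM Tris–citrate buffer pH 7.4, with protein measured by Lowry. Specific binding of [3H]flumazenil (Ro 15-1788) was read as percent inhibition with test compound at a fixed 10 µM. Compounds inhibiting by more than 80% went on to Ki determination.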

[2] = Displacement of [3H]Ro151788 from bovine GABA-A receptor; design: species or system Bos taurus
Method in brief: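 Competition binding against [3H]flumazenil (Ro 15-1788) at the benzodiazepine site, using bovine cerebral cortex membranes diluted in 50 mM Tris–citrate pH 7.4. Protein was measured by the Lowry method. Each compound was run at six or more concentrations. Ki was derived only for compounds giving more than 80% inhibition of specific binding at 10 µM.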

Row | SMILES | Activity [1] | Ki [2]
1 | [O-][n+]1nc2c(I)cnn2c2cc(-c3ccsc3)ccc21 | > 80% | 56 nM
2 | COc1ccccc1-c1ccc2c(c1)n1ncc(I)c1n[n+]2[O-] | > 80% | 305 nM
3 | [O-][n+]1nc2c(-c3ccsc3)cnn2c2cc(-c3ccco3)ccc21 | > 80% | 209 nM
4 | [O-][n+]1nc2c(I)cnn2c2cc(-c3ccccc3O)ccc21 | > 80% | 2480 nM
5 | [O-][n+]1nc2c(-c3ccsc3)cnn2c2cc(-c3ccsc3)ccc21 | > 80% | 357 nM
6 | [O-][n+]1nc2c(I)cnn2c2cc(-c3ccc[nH]3)ccc21 | > 80% | 25 nM
7 | [O-][n+]1nc2c(I)cnn2c2cc(-c3ccncc3)ccc21 | > 80% | 2380 nM
8 | O=C(c1ccco1)c1cnn2c1n[n+]([O-])c1ccc(-c3ccco3)cc12 | > 80% | 857 nM
9 | [O-][n+]1nc2c(-c3ccsc3)cnn2c2cc(-c3ccccc3)ccc21 | > 80% | 642 nM
10 | [O-][n+]1nc2c(-c3ccsc3)cnn2c2cc(-c3cccs3)ccc21 | > 80% | 370 nM
11 | [O-][n+]1nc2c(-c3ccsc3)cnn2c2cc(-c3ccc[nH]3)ccc21 | > 80% | 19.4 nM
12 | O=C(OCc1cccs1)c1cnn2c1n[n+]([O-])c1ccc(-c3ccco3)cc12 | > 80% | 54.8 nM
13 | [O-][n+]1nc2c(I)cnn2c2cc(-c3cccs3)ccc21 | > 80% | 202 nM

Continued by falling Ki [2], values first:

Row | Activity [1] | Ki [2] | SMILES
14 | > 80% | 817 nM | COc1ccc(-c2ccc3c(c2)n2ncc(-c4ccsc4)c2n[n+]3[O-])cc1
15 | > 80% | 395 nM | CC(C)(C)OC(=O)n1cccc1-c1ccc2c(c1)n1ncc(C(=O)OCc3cccs3)c1n[n+]2[O-]
16 | > 80% | 241 nM | COc1ccc(-c2ccc3c(c2)n2ncc(I)c2n[n+]3[O-])cc1
17 | > 80% | 239 nM | COc1ccc(-c2ccc3c(c2)n2ncc(C(=O)c4ccco4)c2n[n+]3[O-])cc1
18 | > 80% | 190 nM | [O-][n+]1nc2c(I)cnn2c2cc(-c3ccco3)ccc21
19 | > 80% | 63 nM | O=C(c1ccco1)c1cnn2c1n[n+]([O-])c1ccc(-c3ccc[nH]3)cc12
20 | > 80% | 48.3 nM | [O-][n+]1nc2c(-c3ccc[nH]3)cnn2c2cc(-c3ccsc3)ccc21
21 | > 80% | 29.4 nM | COc1ccc(-c2ccc3c(c2)n2ncc(C(=O)OCc4cccs4)c2n[n+]3[O-])cc1
22 | > 80% | 26.9 nM | [O-][n+]1nc2c(-c3ccco3)cnn2c2cc(-c3ccsc3)ccc21
23 | > 80% | 14.9 nM | COC(=O)c1cnn2c1n[n+]([O-])c1ccc(-c3ccc[nH]3)cc12
